These results are taken from ChEMBL document CHEMBL6127097, “Structure-Guided Discovery of cis-Hexahydro-pyrido-oxazinones as Reversible, Drug-like Monoacylglycerol Lipase Inhibitors” (J Med Chem, 2024).

Series [1] is described as follows: Drug concentration in mouse CSF at 30 mg/kg, ip measured after 16 hrs. The class given is ADME, organism-based, Cerebrospinal fluid. The following applies: read-out: Ct.
The nature of series [2]: Drug concentration in mouse CSF at 30 mg/kg, ip measured after 2 hrs. To be noted: read-out: Ct. The class given is ADME, organism-based, Cerebrospinal fluid.
Series [3] in a line: Genotoxicity in Salmonella typhimurium by Ames test. Format: toxicity. To be noted: salmonella enterica subsp. enterica serovar typhimurium.
The next series concerns the target T1, Monoglyceride lipase (Homo sapiens, UniProt Q99685).
T1 sequence (Q99685 whole entry): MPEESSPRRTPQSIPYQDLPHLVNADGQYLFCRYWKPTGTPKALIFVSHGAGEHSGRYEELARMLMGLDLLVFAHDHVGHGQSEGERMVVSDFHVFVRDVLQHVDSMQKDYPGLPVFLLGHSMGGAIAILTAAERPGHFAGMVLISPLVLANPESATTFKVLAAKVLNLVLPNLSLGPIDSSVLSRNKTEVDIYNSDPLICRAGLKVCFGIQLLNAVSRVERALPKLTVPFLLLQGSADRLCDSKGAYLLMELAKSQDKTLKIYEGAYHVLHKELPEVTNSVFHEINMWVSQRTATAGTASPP
The series is described as follows: Inhibition of human MAGL using native substrate by Rapidfire MS assay.

The nature of series [4]: Half-life in Wistar rat at 1 mg/kg, iv measured upto 24 hrs by LC-MS/MS analysis. The following applies: in vivo. Format: ADME, organism-based. The method, boiled down: (§1)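 Male Wistar rats, single dose. i.v. in NMP/0.9% NaCl 30:70; p.o. and i.p. in NMP/HPMC/diisooctyl sulfosuccinate 10:90; 3 per i.v./p.o. group, 6 i.p. K2EDTA plasma sampled 0.083–7 h, plus 24 h for i.v./p.o.; brain and CSF at 1, 2, 7 h (i.p. only). LC-MS/MS, noncompartmental analysis.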

Series [5] can be described thus: Oral bioavailability in Wistar rat at 5 mg/kg measured upto 24 hrs by LC-MS/MS analysis. The class given is ADME, organism-based. The following applies: in vivo. The essentials: as §1
The target in series [6] is Voltage-gated inwardly rectifying potassium channel KCNH2 (Homo sapiens, UniProt Q12809). Description: Inhibition of human ERG expressed in CHO cells by automated patch clamp method. The class given is toxicity, cell-based.
Sequence of Voltage-gated inwardly rectifying potassium channel KCNH2 (Q12809 whole entry): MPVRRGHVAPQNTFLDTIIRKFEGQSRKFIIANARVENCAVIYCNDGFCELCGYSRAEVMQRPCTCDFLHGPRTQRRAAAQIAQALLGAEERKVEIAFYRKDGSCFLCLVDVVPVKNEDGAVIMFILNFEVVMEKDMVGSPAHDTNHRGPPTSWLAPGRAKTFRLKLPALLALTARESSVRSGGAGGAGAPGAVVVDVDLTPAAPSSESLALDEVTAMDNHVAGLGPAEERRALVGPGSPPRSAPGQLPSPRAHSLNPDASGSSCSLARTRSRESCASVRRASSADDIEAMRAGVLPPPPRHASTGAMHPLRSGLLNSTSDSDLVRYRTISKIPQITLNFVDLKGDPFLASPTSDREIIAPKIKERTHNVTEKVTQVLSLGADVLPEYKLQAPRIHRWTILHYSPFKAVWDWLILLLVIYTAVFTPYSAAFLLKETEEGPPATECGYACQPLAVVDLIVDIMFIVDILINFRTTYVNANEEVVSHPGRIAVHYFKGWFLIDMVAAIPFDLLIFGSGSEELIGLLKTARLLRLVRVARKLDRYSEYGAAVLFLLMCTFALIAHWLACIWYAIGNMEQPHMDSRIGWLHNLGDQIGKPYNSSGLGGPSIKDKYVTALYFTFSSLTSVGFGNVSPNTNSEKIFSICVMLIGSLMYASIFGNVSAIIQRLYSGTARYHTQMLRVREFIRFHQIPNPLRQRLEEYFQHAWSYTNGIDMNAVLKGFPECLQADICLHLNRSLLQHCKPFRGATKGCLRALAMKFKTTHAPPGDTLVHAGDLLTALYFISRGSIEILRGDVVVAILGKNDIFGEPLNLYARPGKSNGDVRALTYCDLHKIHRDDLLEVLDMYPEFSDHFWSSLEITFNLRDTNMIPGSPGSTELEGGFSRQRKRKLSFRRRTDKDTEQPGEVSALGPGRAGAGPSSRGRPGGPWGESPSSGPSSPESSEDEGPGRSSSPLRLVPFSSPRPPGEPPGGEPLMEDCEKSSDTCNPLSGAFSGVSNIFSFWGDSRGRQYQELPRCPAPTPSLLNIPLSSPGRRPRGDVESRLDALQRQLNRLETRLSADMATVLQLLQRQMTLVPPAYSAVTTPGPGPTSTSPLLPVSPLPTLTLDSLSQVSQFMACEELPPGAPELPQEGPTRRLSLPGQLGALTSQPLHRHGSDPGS
Series [7] can be described thus: Clearance in Wistar rat at 1 mg/kg, iv measured upto 24 hrs by LC-MS/MS analysis. The class given is ADME, organism-based. The following applies: in vivo. The method, boiled down:
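Male Wistar rats (N = 3 per group) received a single dose. The i.v. dose was 1 mg/kg in NMP/0.9% NaCl 30:70. The p.o. dose was 5 mg/kg in NMP/HPMC/diisooctyl sulfosuccinate 10:90. Blood was taken into K2EDTA from 0.083 (i.v.) or 0.25 h to 24 h. Plasma was assayed by LC-MS/MS and analysed non-compartmentally.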

Series [8] in a line: Clearance in human hepatocytes assessed per 10 million cells. To be noted: read-out: CLH. The class given is ADME, cell-based, Hepatocyte.
In series [9] the target is T2, Monoglyceride lipase (Mus musculus) (UniProt O35678).
T2 sequence (whole entry): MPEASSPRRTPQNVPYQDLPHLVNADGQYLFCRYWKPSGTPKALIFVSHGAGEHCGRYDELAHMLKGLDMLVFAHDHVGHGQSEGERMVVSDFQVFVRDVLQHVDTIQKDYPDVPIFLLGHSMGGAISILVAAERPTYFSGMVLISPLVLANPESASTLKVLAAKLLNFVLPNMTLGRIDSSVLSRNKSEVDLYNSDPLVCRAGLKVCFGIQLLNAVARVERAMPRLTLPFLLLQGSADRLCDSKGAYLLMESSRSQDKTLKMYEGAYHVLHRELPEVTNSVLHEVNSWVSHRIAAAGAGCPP
Description: In vivo receptor occupancy at MAGL receptor in mouse at 10 mg/kg, ip measured after 4 hrs. The class given is functional, organism-based.

In a further series the test system is LLC-PK1. Description: Substrate activity at human P-gp expressed in LLC-PK1 cells assessed as efflux ratio incubated for 3 hrs. Format: cell-based. The method, boiled down:
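LLC-PK1 porcine kidney cells transfected with human or mouse P-gp, grown as polarized monolayers on filter plates. Compound is dosed apically or basolaterally and transport followed 3 h at 37 °C. Efflux ratio comes from unidirectional Papp; 1 µM zosuquidar defines permeability without P-gp.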

For series [10], the target named is T2, Monoglyceride lipase (Mus musculus). The series is described as follows: In vivo receptor occupancy at MAGL receptor in mouse at 30 mg/kg, ip measured after 8 hrs. Format: functional, organism-based. The essentials:
(§2)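 Mice dosed 30 mg/kg i.p. in NaCl/DMSO/TW80 (80/10/10). Brain proteome was prepared at set time points over 24 h and MAGL occupancy read by activity-based protein profiling.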

The target in series [11] is T3, Lysophosphatidylserine lipase ABHD12 (Mus musculus) (UniProt Q99LR1).
T3 sequence (whole entry): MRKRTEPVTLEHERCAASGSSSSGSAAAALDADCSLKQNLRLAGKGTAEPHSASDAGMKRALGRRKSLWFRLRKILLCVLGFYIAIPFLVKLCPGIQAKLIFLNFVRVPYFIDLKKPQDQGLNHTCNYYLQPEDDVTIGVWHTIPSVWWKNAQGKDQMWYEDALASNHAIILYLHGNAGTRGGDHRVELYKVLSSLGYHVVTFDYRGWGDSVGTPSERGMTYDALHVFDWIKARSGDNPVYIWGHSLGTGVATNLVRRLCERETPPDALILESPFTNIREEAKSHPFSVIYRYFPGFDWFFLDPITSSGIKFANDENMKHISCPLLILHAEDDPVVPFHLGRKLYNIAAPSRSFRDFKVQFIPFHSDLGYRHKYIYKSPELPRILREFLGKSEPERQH
Description: Inhibition of ABHD12 in mouse brain lysates at 10 uM by ABPP assay. The class given is subcellular. The essentials:
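Gel-based activity-based protein profiling of hydrolases, with the inhibitor at 10 µM.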

The subject of series [12] is Mus musculus. Description: Downregulation of brain AA level in ip dosed mouse measured after 4 hrs. Format: functional, organism-based. The following applies: dose 3-30 mg/kg. The essentials: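 Mice received 3, 10 or 30 mg/kg i.p. in NaCl/DMSO/Tween 80 (80/10/10) and were sacrificed after 4 h. Arachidonic acid in brain extracts was measured by LC/MS.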
In series [13] the target is T2, Monoglyceride lipase (Mus musculus). The series is described as follows: In vivo receptor occupancy at MAGL receptor in mouse at 30 mg/kg, ip measured after 2 hrs. Format: functional, organism-based. The essentials: as §2
Series [14] has as its system Mus musculus. Description: Antiinflammatory activity in LPS-induced CD-1 mouse neuroinflammation model assessed as decrease in brain LCN2 mRNA expression at 30 mg/kg, ip measured after 6 hrs by qRT-PCR analysis. Format: functional, organism-based. The method, boiled down: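 CD-1 mice received NaCl + vehicle, LPS (5 mg/kg) + vehicle, or LPS + inhibitor at 30 mg/kg i.p. The vehicle was NaCl/DMSO/Tween 80, 80/10/10. Mice were killed 6 h after compound dosing. LCN2 and IL1b mRNA in cortical brain lysates were quantified by droplet digital qRT-PCR.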

The next series is filed under the species Homo sapiens. Description: Inhibition of serotonin transporter (unknown origin) at 10 uM relative to control. The method, boiled down:
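Cerep panel of 50 off-targets, percent inhibition at 10 µM.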

Series [15] concerns the target T4, Monoglyceride lipase (Homo sapiens) (UniProt Q99685).
T4 sequence (whole entry): T1 sequence (Q99685 whole entry)
Description: Binding affinity to human MAGL assessed as association rate constant by SPR analysis. The method, boiled down: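 Human or rat MAGL was immobilized by amine coupling without ethanolamine quenching. Runs were done at 18 °C in 10 mM HEPES, 150 mM NaCl, 0.05% P20, 50 µM EDTA, pH 7.4, with 1% DMSO. Single-cycle kinetics used five concentrations, top 1 µM in 2-fold steps, at 30 µL/min, giving kon, koff and Kd.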

The source made the active and inactive calls. No cut-off for these calls is given here.

As for `O=C1CO[C@H]2CCN(C(=O)N3CCC(Cc4ccc(C(F)(F)F)cc4)CC3)C[C@H]2N1` [listing 1 of 2 here], the concentration at 16 h in [1] amounted to 48 nM. In series [2], the concentration at 2 h is 689 nM. Moreover, the Activity result in series [3] is recorded as “Non-Toxic”. Also, the figures for the IC50 (at Monoglyceride lipase (read-out: IC50); at Monoglyceride lipase (read-out: pIC50 (converted)); in series [6]) were 32 nM, 28.2 nM and 7.7 µM, respectively. Besides, the half-life in series [4] was 306 min. In addition, the bioavailability in series [5] was 115%. This molecule returned a clearance in series [7] of 4.6 mL/min/kg. Also, the hepatocyte CLint in series [8] amounted to 1.9 µL/min/1e6 cells.

`O=C1CO[C@H]2CCN(C(=O)N3CCC(Cc4ccc(C(F)(F)F)cc4)CC3)C[C@H]2N1` [listing 2 of 2 here]: the Activity was 79% in series [9], 92% in series [10], “Dose-Dependent Effect” in the series on Mus musculus [12] and 96% in series [13]. Besides, the Ratio in the series on LLC-PK1 was found to be 2.4. Also, the inhibition entry in [11] is “inactive”. The outcome with Mus musculus [14] was Active. In addition, the inhibition in the series listed under Homo sapiens was found to be 57%. Moreover, in [15], the K was 2.5 10^5/M/s.
